High-throughput results as filed in PubChem BioAssay.
GPR7 antagonist – antagonists of human GPR7 (neuropeptides B/W receptor 1); P48145; GPR7-expressing cells, fluorescence antagonist assay; inhibition, % at 4.4 µM; hit rate 1.1% among 290,000; AID 1861; in the data active = inhibition above about 16%, passing the limit was not always enough;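 also: cells stimulated with the agonist NPW; 0% = agonist with vehicle and 100% = vehicle without agonist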
Target sequence (P48145 whole entry, looked up): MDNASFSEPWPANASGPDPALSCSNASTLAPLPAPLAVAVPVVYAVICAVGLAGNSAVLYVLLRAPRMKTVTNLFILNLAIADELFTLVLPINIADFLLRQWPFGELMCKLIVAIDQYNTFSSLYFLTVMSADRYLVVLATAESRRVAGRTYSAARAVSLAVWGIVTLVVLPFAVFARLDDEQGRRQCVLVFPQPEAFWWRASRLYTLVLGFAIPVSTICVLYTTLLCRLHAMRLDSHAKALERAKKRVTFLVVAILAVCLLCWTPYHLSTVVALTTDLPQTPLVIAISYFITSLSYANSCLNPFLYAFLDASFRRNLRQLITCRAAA
TAAR1 antag – human TAAR1 antagonism; Q96RJ0; CHO RD-HGA16 TAAR1, Fluo-8 calcium fluorescence, antagonist; inhibition, % at 3 µM; hit rate 1.5% among 360,000; AID 624466;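 active = inhibition above a per-plate cutoff, the mean inhibition of test compounds on that plate plus 3 SD, cut at about 49% in these data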;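 also: 0% = DMSO plus EC80 beta-PEA response and 100% = DMSO alone without agonist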
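Material: RD-HGA16 CHO cells with stable hTAAR1 and Gα16; Dosing: single nominal final test compound concentration of 3 µM; Schedule: seeding 17-24 h prior, 75-min 37 °C, 30-min RT dye loading; Detection: kinetic Fluo-8 calcium fluorescence measurement; Measure: % inhibition from peak post-agonist over basal fluorescence ratio; Benchmarks: vehicle and agonist controls.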
OX1R antag-1 – OX1R (human) antagonism | O43613 | OX1R-expressing cells, FRET antagonist read-out | inhibition, % at 6.6 µM | hit rate 1.8% among 330,000 | AID 485270; in the data active = inhibition mostly above about 38%, no sharp cut-off; inactive = mostly below about 40%;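 also: 0% = agonist challenge alone and 100% = reference antagonist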
CHO parental Ca – counter-screen: ATP calcium response change in parental CHO cells; parental CHO-K1, ATP-induced calcium, Fluo-8 fluorescence; inhibition, % at 5.6 µM; hit rate 0.63% among 330,000;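 active = inhibition above that plate's mean sample inhibition plus 3 SD, cut at about 26% in these data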;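 also: 0% = ATP-challenged DMSO wells and 100% = DMSO wells without ATP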
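Material: parental CHO cells / Compound: single nominal dose of 5.6 µM per compound / Signal: Fluo-8 fluorescence / Replicates: singlicate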
TAAR1 ag – agonists of human TAAR1. AID 624467. hit rate 0.99% among 360,000. activation, % at 3 µM. CHO RD-HGA16 TAAR1, Fluo-8 calcium fluorescence; vehicle wells 0%, saturating PEA agonist 100%. Q96RJ0;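 active = activation above the mean activation of all test compounds in the run plus 3 SD, cut at about 38% in these data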
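Test system: RD-HGA16 (CHO) cells co-expressing Gα16 and hTAAR1 / Benchmarks: DMSO vehicle as 0%, PEA at EC100 as 100% / Repeats: no replicates (n 1) / Measure: % activation from peak over basal fluorescence ratio, DMSO-to-PEA scaled / Timing: 17-24 h plating, Fluo-8 75 min 37 °C, 30 min RT / Technique: kinetic Fluo-8 calcium fluorescence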
OX1R antag-2 – human HCRTR1 antagonism. inhibition, % at 5 µM. AID 434989. hit rate 0.43% among 330,000. CHO/OX1R cells, Fluo-8 calcium fluorescence, orexin A. O43613;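 active = inhibition above its plate's threshold, mean inhibition of all tested compounds on the plate plus 3 SD, cut at about 37% in these data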;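 also: 0% = orexin A challenge wells and 100% = SB-334867-A antagonist wells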
OX1R HTRF conf – OX1R (human) antagonism, HTRF confirmed | shares compounds with OX1R antag-1 | OX1R-expressing cells, HTRF antagonist assay | inhibition, % at 6.6 µM | hit rate 49% among 1,800 | AID 492964; in the data active = inhibition above about 55%;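 also: CHO cells expressing OX1R stimulated with orexin A at about EC80; 0% = agonist challenge alone and 100% = reference antagonist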
CHO-K1 HTRF – counter-screen: parental CHO-K1 HTRF response; inhibition, % at 6.6 µM; shares compounds with OX1R antag-1; hit rate 48% among 1,800; parental CHO-K1 cells, HTRF counterscreen; AID 493232; in the data active = inhibition above about 17%;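 also: 0% = agonist challenge with vehicle and 100% = vehicle alone without agonist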
* hit, by the source's call; · = no result given; + = active, no number. The list is not random: actives were taken first. Their share in the collection is about 4.6%.

SMILES	GPR7 antagonist	TAAR1 antag	OX1R antag-1	CHO parental Ca	TAAR1 ag	OX1R antag-2	OX1R HTRF conf	CHO-K1 HTRF
Cc1ccc(C(=O)NCCOc2cccc3cccnc23)cc1Cl	-14.6	-23.2	30.9	-20.2	24.3	-26.7	·	·
COc1ccc(C(C(=O)NC2CCCCC2)N2CCC3(CC2)OCCO3)cc1 (stereo not drawn)	-9.5	2.7	89.1*	0.5	9.2	-3.0	14.0	1.7
CC(C)(C)c1ccc(NC(=O)c2cc(C3CCCN(C(=O)CCc4ccccc4)C3)on2)cc1 (stereo not drawn)	·	35.4	·	·	0.7	·	·	·
O=C(NCc1ccccc1)[C@H]1CCCN1C(=O)[C@H]1CCCN1C(=O)c1ccc(OC(F)(F)F)cc1	·	-2.3	·	·	-1.3	·	·	·
CCN1CCc2c(C#N)c(N3CCOCC3)nc(NCCO)c2C1	-0.2	5.1	78.5*	1.4	3.5	-1.4	7.0	-0.7
COc1ccc(N2CCN(CCNC(=O)CCS(=O)(=O)c3cccc4nsnc34)CC2)cc1	2.9	·	85.0*	-6.2	·	-16.9	43.2	75.7*
COc1ccccc1CN1Cc2ccccc2Oc2ccccc2S1(=O)=O	·	14.1	·	·	2.6	·	·	·
O=C(N/N=C/c1ccc([N+](=O)[O-])cc1)c1ccc2nc[nH]c2c1	-4.0	28.1	113.9*	0.2	2.2	-6.3	37.2	41.3*
O=C(CN1C(=O)/C(=C/c2ccc(C(F)(F)F)cc2)Sc2ccccc21)NCCCN1CCOCC1	10.1	15.2	-7.6	-15.5	9.1	-14.7	·	·
COc1ccc(COC(=O)C2CCN(S(=O)(=O)c3ccc(OC)c(OC)c3)CC2)cc1	·	-4.4	2.1	-14.4	1.6	-0.6	·	·
Cc1cc(F)ccc1-c1cc(C(=O)NC2CCCCC2)[nH]n1	·	4.9	·	·	0.9	·	·	·
O=C1c2cccc3cc([N+](=O)[O-])cc(c23)C(=O)N1/N=C/c1ccc(O)cc1O	-6.9	-1.8	180.6*	-3.4	0.3	-15.9	74.3*	108.0*
CCN(C(=O)CN1C(=O)S/C(=C\C=C\c2ccccc2)C1=O)C1CCS(=O)(=O)C1 (stereo not drawn)	-2.5	-9.1	14.4	4.9	2.9	8.0	·	·
O=C(NCc1ccco1)c1cc([N+](=O)[O-])ccc1Cl	9.2	-25.1	63.6	-10.3	1.3	-18.8	·	·
Cc1ccn2cc(-c3cccc(NC(=O)c4ccccc4)c3)nc2c1	10.9	17.5	78.4*	-23.8	4.6	-23.7	61.8*	3.6
COC(=O)c1ccccc1NC(=O)c1cc[n+](C)cc1	·	-9.6	82.8*	1.4	0.6	-4.9	32.6	49.0*
Cc1cc[n+](-c2nc3ccccc3nc2C(=C=[N-])C#N)cc1	-5.8	7.5	121.0*	-5.9	6.5	0.1	39.9	63.0*
CCN(CC)c1ccc(NC(=O)c2ccc3c(c2)c(C)c(C)n3C)cc1	3.7	6.0	78.2*	-9.3	6.6	-3.6	51.2	14.4
O=C(N/N=C/c1ccccn1)c1cc([N+](=O)[O-])cc([N+](=O)[O-])c1	8.6	-1.6	90.9*	13.0	7.0	16.2	58.7*	42.2*
O=C(O)COc1ccccc1/C=C1\SC(=S)N(/N=C/c2ccccc2O)C1=O	-7.8	-12.3	97.7*	6.1	4.5	-0.6	70.0*	45.5*
CC(C)(C)C(=O)Nc1cccc(-c2nc3ccccc3[nH]2)c1	4.6	15.0	10.9	-2.5	12.2	-29.9	·	·
Cc1cc(C)n2c(Nc3ccc4c(c3)OCCO4)c(CC(C)C)nc2n1	·	-47.1	·	·	2.5	·	·	·
CC1=C(C#N)C(c2cccnc2)C2=C(N1)c1ccccc1C2=O (stereo not drawn)	-0.6	-9.3	96.4*	4.3	-1.2	-7.1	0.2	-26.0
CCn1cc(CN(C)C(=O)/C=C/c2ccc([N+](=O)[O-])cc2)c(C)n1	-2.6	-12.0	92.0*	-3.0	3.9	-0.3	34.9	35.1*
